From ChEMBL document CHEMBL4152210, “Design, synthesis, anti-lung cancer activity, and chemosensitization of tumor-selective MCACs based on ROS-mediated JNK pathway activation and NF-κB pathway inhibition” (Eur J Med Chem, 2018)
The source made the active and inactive calls. The rule behind the calls is not given here.

Experiments:
NCI-H1975 = test: Cytotoxicity against human NCI-H1975 cells assessed as reduction in cell viability after 72 hrs by MTT assay; type: functional, cell-based; conditions: NCI-H1975, 72 h
Summary of the method: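 Cells in RPMI 1640 with 10% heat-inactivated FBS and penicillin/streptomycin at 37 °C, 5% CO2. Seeded at 4000 per well, adhered overnight, then exposed to graded compound concentrations in triplicate wells for 72 h. MTT (5 mg/mL stock) added for 4 h, dissolved in DMSO, A490 read. IC50 is the concentration reducing viability by 50% versus untreated control.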

[1] = Selectivity index, ratio of IC50 for human HL7702 cells to IC50 for human H460 cells; type: toxicity
Summary of the method: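 Selectivity index taken as the logarithm of the ratio of the HL7702 IC50 to the cancer-line IC50. […] Not calculated when an IC50 was lacking.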

A549 [2] = test: Induction of apoptosis in human A549 cells after 24 hrs by Annexin V-FITC/propidium iodide staining based flow cytometric analysis; type: functional, cell-based
Summary of the method: (§1)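 A549 treated 24 h at 1, 5 or 10 µM, with BMS345541 20 µM as control. Inhibitor arms pretreated 1 h with NAC (5 mM) or SP600125 (10 µM) before 10 µM. Cells harvested with EDTA-free trypsin, stained with FITC Annexin V and PI for 15 min at room temperature in the dark, analysed by flow cytometry.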

A549 [3] = test: Induction of apoptosis in human A549 cells assessed as increase in caspase-3 level after 24 hrs by Western blot analysis; type: functional, cell-based
A549 [4] = test: Induction of apoptosis in human A549 cells assessed as increase in Bax level at 1 to 10 uM after 24 hrs by Western blot analysis; type: functional, cell-based
Summary of the method: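 A549 treated at 1, 5 or 10 µM, or with BMS345541 (20 µM), for 24 h. Cleaved PARP and Bax detected by western blot (10% SDS-PAGE, PVDF, 5% milk block, HRP secondary).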

A549 [5] = test: Induction of ROS generation in human A549 cells at 10 uM after 12 hrs by DCFDA staining based flow cytometric analysis; type: functional, cell-based; conditions: in the assay text read “after 9 hrs” for “after 12 hrs”
Summary of the method: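 A549 (6 × 10^5 per 60 mm dish) exposed to 10 µM over a time course up to 12 h, or at 1, 5 or 10 µM for 9 h. Optional NAC (5 mM) pretreatment for 1 h before 10 µM for 9 h. Cells loaded with DCF-DA (10 µM) for 30 min at 37 °C in the dark, washed, and read by flow cytometry.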

[6] = target: Mitogen-activated protein kinase 8/9 (Homo sapiens) (UniProt P45983+P45984); test: Induction of JNK 1/2 phosphorylatyion in human A549 cells at 10 uM pretreated with 5 mM NAC for 1 hr followed by compound addition and measured after 6 hrs by Western blot analysis; type: cell-based
Sequence of Mitogen-activated protein kinase 8/9 (Homo sapiens) (P45983 whole entry, looked up): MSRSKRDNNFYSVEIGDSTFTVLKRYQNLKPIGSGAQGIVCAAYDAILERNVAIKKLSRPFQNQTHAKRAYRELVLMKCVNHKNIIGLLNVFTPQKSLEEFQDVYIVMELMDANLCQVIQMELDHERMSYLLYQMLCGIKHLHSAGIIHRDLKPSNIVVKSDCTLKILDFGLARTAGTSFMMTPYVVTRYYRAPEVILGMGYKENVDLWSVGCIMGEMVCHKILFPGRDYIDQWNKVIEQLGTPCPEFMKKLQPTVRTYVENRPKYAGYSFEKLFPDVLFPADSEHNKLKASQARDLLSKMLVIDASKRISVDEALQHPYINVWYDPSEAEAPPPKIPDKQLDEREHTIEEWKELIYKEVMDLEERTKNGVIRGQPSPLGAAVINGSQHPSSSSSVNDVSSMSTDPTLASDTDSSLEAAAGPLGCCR
Sequence of Mitogen-activated protein kinase 8/9 (Homo sapiens) (P45984 whole entry, looked up): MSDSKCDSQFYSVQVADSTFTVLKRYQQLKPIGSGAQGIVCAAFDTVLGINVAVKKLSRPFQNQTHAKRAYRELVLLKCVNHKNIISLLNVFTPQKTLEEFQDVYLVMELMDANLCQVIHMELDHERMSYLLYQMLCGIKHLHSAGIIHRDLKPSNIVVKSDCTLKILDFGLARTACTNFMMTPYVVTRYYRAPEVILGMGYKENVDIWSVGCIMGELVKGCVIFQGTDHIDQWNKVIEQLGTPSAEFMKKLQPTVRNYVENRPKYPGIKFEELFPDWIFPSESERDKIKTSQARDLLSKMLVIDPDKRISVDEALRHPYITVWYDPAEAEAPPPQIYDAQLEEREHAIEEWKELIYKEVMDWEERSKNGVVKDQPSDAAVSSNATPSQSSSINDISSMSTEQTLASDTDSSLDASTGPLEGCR
Summary of the method: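 A549 exposed at 10 µM for varying times, or at various concentrations for 6 h. Inhibition arms pretreated 1 h with SP600125 (10 µM) or NAC (5 mM) before 10 µM for 6 h. Lysates run on 10% SDS-PAGE and transferred to PVDF. p-JNK probed, GAPDH as loading control.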

[7] = target: T1, NF-kappa-B inhibitor alpha (Homo sapiens) (UniProt P25963); test: Inhibition of TNF-alpha induced IkappaBalpha degradation in human A549 cells at 1 to 10 uM preincubated for 1 hr followed by TNF-alpha addition and measured after 15 mins by Western blot analysis; type: cell-based
T1 sequence (whole entry): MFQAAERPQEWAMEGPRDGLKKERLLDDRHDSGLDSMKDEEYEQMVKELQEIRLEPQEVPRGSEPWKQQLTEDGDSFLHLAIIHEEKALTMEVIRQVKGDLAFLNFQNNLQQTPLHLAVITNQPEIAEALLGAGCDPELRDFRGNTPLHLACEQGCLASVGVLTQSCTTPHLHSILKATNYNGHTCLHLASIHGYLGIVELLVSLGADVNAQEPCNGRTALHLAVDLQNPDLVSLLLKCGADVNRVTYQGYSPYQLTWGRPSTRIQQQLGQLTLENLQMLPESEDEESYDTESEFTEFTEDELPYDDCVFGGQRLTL
Summary of the method: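 A549 preincubated 1 h at 1, 5 or 10 µM, or with BMS345541 (20 µM), then stimulated with TNFα (1 ng/mL) for 15 min. NAC arm: 5 mM NAC for 1 h, then 10 µM for 1 h. IκBα detected by western blot, GAPDH as loading control.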

A549 [8] = test: Antiproliferative activity against human A549 cells harboring IKKbeta at 6.67 to 60 uM after 24 hrs by MTT assay; type: functional, cell-based
Summary of the method: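 A549 (seeded 3 × 10^5 per well, overnight) transfected with IKKβ plasmid or empty vector using lipofectamine 2000 in serum-free medium for 6 h, then moved to 1640 with 10% FBS. Treated at 60, 20 or 6.67 µM for 24 h. MTT (5 mg/mL stock) added for 4 h, formazan dissolved in DMSO, absorbance read at 490 nm.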

A549 [9] = test: Chemosensitization activity in human A549 cells assessed as inhibition of clonogenic growth at 0.25 uM in presence of 0.25 uM cisplatin incubated for 2 days followed by replacement of growth media and measured after 8 days by crystal violet staining-based assay relative to control; type: functional
Summary of the method: (§2)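 A549 seeded at 1000 cells per well in 6-well plates, exposed to drug alone or combined with cisplatin or 5-Fu over a concentration series. Drug-containing medium replaced after 2 days. After a further 8 days, fixed with 1% methanol/1% formaldehyde and stained with 0.5% crystal violet. Percent inhibition at each concentration calculated relative to control.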

A549 [10] = test: Chemosensitization activity in human A549 cells assessed as inhibition of clonogenic growth at 0.25 uM in presence of 0.74 uM cisplatin incubated for 2 days followed by replacement of growth media and measured after 8 days by crystal violet staining-based assay relative to control; type: functional; summary of the method: as §2
A549 [11] = test: Chemosensitization activity in human A549 cells assessed as inhibition of clonogenic growth at 0.5 uM in presence of 0.74 uM cisplatin incubated for 2 days followed by replacement of growth media and measured after 8 days by crystal violet staining-based assay relative to control; type: functional; summary of the method: as §2
A549 [12] = test: Chemosensitization activity in human A549 cells assessed as inhibition of clonogenic growth at 0.25 uM in presence of 9 uM cisplatin incubated for 2 days followed by replacement of growth media and measured after 8 days by crystal violet staining-based assay relative to control; type: functional; summary of the method: as §2
A549 [13] = test: Anticlonogenic activity against human A549 cells assessed as inhibition of clonogenic growth at 0.25 uM incubated for 2 days followed by replacement of growth media and measured after 8 days by crystal violet staining-based assay relative to control; type: functional; summary of the method: as §2
A549 [14] = test: Anticlonogenic activity against human A549 cells assessed as inhibition of clonogenic growth at 0.5 uM incubated for 2 days followed by replacement of growth media and measured after 8 days by crystal violet staining-based assay relative to control; type: functional; summary of the method: as §2
A549 [15] = test: Anticlonogenic activity against human A549 cells assessed as inhibition of clonogenic growth at 1 uM incubated for 2 days followed by replacement of growth media and measured after 8 days by crystal violet staining-based assay relative to control; type: functional; summary of the method: as §2
A549 [16] = test: Induction of apoptosis in human A549 cells at 10 uM preincubated with NAC for 1 hr followed by compound addition and measured after 24 hrs by Annexin V-FITC/propidium iodide staining based flow cytometric analysis; type: functional, cell-based; summary of the method: as §1

With `COc1cc(/C=C2\CN(C)C/C(=C\c3cc(OC)c(OC)c(OC)c3)C2=O)cc(OC)c1OC` the IC50 (NCI-H1975) was 1 µM, the “log(RatioIC50)” value [1] was 1.42 and the Activity (A549 [2]) was “Dose-dependent effect”. For the same compound, the Activity (A549 [3]) was “Dose-dependent effect”, the Activity (A549 [4]) was “Active” and the Activity (A549 [5]) was “Dose-dependent effect”. The Activity [6] was “inactive”, the inhibition [7] was “Active” and the Activity (A549 [8]) was “inactive”. For the same compound, the inhibition at 0.25 µM (A549 [9]) was 51%, the “inhibition (INH)” value (A549 [10]) was 63% and the “inhibition (INH)” value (A549 [11]) was 82%. For the same compound, the “inhibition (INH)” value (A549 [12]) was 99%, the inhibition at 0.25 µM (A549 [13]) was 2 to 11% and the inhibition at 0.5 µM (A549 [14]) was 18%. For the same compound, the inhibition at 1 µM (A549 [15]) was 44% and the Activity (A549 [16]) was “inactive”.
